From ChEMBL document CHEMBL4007421, “Discovery and Preclinical Characterization of 3-((4-(4-Chlorophenyl)-7-fluoroquinoline-3-yl)sulfonyl)benzonitrile, a Novel Non-acetylenic Metabotropic Glutamate Receptor 5 (mGluR5) Negative Allosteric Modulator for Psychiatric Indications” (J Med Chem, 2017) come the findings set out here.

As a reminder, the ED50 is the dose at which the effect has come halfway, by size or by number of responders. For orientation: Ki means a measure of affinity in units of concentration, obtained from inhibition or displacement. The low end stands for a stronger hold on the target, the high end for a looser hold on the target. As usually defined, the IC50 is the concentration at which inhibition is half-maximal.

The test system of series [1] is Rattus norvegicus. In words: Anxiolytic activity in po dosed Wistar rat assessed as reduction in ultrasonic vocalization. Format: functional.
Series [2] concerns Rattus norvegicus. The experiment in a line: Anxiolytic activity in po dosed Wistar rat assessed as increase in water drinking time during punished period administered as suspension by Vogel punished drinking conflict test. Format: functional. As to conditions: read-out: MED. The method, boiled down:
(§1)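 Vogel punished-drinking test in rats, single i.p. or p.o. dose as suspension in 5% Tween 80; plasma sampled ~45 min after i.p. or ~75 min after p.o. dosing.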

In series [3] the test system is Rattus norvegicus. The experiment in a line: Anxiolytic activity in po dosed Wistar rat assessed as reduction in freezing behavior by contextual fearing test. Format: functional. As to conditions: read-out: MED.
For series [4], the system named is Rattus norvegicus. The experiment in a line: Toxicity in po dosed Harlan-Wistar rat assessed as decrease in spontaneous locomotor activity photocell-based activity monitor test. Format: organism-based. As to conditions: in vivo. An outline of the steps: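 Male Wistar rats were given 0, 10, 30 or 50 mg/kg p.o. Spontaneous locomotor activity (ambulatory movement) was recorded in a photocell-based activity monitor.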

The test system of series [5] is Liver. The experiment in a line: Intrinsic clearance in human liver microsomes at 2.5 uM assessed per gram of liver. Format: ADME, microsome. (Liver microsomes are a subcellular fraction often used to study metabolism.)
Series [6] has as its system Rattus norvegicus. The experiment in a line: Anxiolytic activity in ip dosed Wistar rat assessed as increase in water drinking time during punished period administered as suspension by Vogel punished drinking conflict test. In kind it is functional. The following applies: read-out: MED. An outline of the steps:
as §1

For series [7], the target named is Metabotropic glutamate receptor 5 (Rattus norvegicus, UniProt P31424). The experiment in a line: Displacement of [3H]M-MPEP from mGluR5 in Sprague-Dawley rat cerebrocortical membranes after 60 mins. A general note: Loss of bound radioactivity is the signal in a displacement assay; it reports binding, not function.
A further series concerns Plasma. The experiment in a line: Plasma concentration in Wistar rat at 30 mg/kg, ip administered as single dose. In kind it is ADME, organism-based. The following applies: in vivo. The method, boiled down:
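Rats dosed i.p. at 30 mg/kg. Plasma level was taken about 45 min after dosing, at the end of the Vogel session.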

In series [8] the test system is Liver. In words: Intrinsic clearance in rat liver microsomes at 2.5 uM assessed per gram of liver. In kind it is ADME, microsome.
The target in series [9] is Metabotropic glutamate receptor 5 (Homo sapiens, UniProt P41594). The experiment in a line: Negative allosteric modulation of human mGluR5a expressed in CHO cells assessed as reduction in DHPG-induced cytosolic Ca2+ influx after 10 to 20 mins by fluo-4/AM-dye based fluorometric analysis. Format: functional, cell-based.
Series [10] in a line: Plasma concentration in ip dosed Wistar rat at anxiolytic MED administered as suspension after 75 mins during Vogel punished drinking conflict test. Format: ADME, organism-based.

Metabotropic glutamate receptor 5 (Homo sapiens, UniProt P41594), sequence (P41594 whole entry): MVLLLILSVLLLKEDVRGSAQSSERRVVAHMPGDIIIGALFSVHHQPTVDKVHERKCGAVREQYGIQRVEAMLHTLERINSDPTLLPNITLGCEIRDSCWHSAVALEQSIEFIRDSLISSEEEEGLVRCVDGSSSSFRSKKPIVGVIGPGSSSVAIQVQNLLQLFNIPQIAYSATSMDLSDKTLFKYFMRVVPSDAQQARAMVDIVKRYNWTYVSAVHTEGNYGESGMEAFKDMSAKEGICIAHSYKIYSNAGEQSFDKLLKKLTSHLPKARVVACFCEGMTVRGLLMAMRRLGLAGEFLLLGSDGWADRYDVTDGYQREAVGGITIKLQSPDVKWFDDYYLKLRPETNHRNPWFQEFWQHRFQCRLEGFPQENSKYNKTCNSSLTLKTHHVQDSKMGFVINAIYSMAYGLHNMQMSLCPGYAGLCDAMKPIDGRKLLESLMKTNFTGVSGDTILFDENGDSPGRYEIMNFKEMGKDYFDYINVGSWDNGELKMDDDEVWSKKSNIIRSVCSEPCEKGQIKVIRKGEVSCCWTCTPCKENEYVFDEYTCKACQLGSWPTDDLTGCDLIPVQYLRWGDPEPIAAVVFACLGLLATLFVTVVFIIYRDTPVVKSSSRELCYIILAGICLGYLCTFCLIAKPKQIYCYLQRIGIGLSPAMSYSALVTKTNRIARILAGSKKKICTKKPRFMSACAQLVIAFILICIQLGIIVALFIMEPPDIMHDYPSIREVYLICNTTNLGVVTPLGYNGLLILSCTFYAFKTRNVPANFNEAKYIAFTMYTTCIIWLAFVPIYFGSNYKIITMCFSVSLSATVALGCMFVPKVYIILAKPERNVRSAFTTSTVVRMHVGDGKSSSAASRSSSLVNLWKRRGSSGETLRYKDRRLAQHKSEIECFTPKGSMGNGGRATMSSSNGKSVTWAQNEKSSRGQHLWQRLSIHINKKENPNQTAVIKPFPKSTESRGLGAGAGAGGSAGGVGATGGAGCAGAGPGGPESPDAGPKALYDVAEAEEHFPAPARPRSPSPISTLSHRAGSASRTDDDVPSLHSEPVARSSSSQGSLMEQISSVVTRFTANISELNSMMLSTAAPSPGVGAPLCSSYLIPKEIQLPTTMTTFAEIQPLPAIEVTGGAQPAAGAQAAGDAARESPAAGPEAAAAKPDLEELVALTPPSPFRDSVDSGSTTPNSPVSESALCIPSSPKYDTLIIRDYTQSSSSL
Metabotropic glutamate receptor 5 (Rattus norvegicus, UniProt P31424), sequence (P31424 whole entry): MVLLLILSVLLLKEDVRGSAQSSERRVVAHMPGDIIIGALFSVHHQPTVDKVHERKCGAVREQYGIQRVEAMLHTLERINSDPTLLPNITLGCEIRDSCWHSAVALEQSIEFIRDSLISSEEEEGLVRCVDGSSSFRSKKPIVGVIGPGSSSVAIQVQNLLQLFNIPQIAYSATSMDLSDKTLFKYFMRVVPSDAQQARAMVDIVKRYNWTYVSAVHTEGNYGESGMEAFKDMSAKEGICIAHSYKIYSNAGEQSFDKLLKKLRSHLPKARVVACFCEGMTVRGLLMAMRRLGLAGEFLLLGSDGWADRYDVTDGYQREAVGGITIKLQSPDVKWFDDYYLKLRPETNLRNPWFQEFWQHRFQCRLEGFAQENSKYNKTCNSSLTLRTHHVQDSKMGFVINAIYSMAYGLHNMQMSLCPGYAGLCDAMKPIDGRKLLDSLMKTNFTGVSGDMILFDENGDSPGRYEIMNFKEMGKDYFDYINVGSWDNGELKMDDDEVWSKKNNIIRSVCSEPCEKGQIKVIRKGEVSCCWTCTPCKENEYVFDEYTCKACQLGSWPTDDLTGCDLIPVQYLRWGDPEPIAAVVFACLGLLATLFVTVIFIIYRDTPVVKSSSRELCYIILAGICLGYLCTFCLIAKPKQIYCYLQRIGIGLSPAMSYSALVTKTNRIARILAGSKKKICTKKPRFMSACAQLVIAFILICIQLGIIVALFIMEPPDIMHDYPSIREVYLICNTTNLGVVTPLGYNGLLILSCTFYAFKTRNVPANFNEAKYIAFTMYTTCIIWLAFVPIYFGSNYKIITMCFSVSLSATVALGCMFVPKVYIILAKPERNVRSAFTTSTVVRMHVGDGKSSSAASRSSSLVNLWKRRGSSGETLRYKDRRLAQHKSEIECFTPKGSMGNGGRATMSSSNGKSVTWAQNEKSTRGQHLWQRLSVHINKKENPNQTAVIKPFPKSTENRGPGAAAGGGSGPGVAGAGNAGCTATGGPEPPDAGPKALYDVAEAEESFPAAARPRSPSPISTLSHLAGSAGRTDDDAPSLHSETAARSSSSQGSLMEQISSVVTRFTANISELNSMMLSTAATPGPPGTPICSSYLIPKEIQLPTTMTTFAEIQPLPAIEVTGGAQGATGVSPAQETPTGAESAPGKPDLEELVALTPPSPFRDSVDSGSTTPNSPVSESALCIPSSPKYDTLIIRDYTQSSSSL

`CN1C(=O)CN=C(c2ccccc2)c2cc(Cl)ccc21` [DIAZEPAM]: the ED50 with Rattus norvegicus [1] was 7.8 mg/kg; in the series with Rattus norvegicus [4], 9.7 mg/kg. Also, the minimal effective dose with Rattus norvegicus [2] was 2.5 mg/kg; in the series on Rattus norvegicus [3], greater than 10 mg/kg.

Regarding `O=S(=O)(c1cc(F)cc(F)c1)c1cnc2cc(F)ccc2c1-c1ccc(F)cc1`, the values for the CLint with Liver [5] and with Liver [8] were 0.01 mL/min/g and 0.93 mL/min/g, respectively. Further, the minimal effective dose in the series with Rattus norvegicus [6] was greater than 30 mg/kg; in the series on Rattus norvegicus [2] it was greater than 10 mg/kg. For the same compound, in series [7], affinity was put at a Ki of 18 nM. The concentration in the series with Plasma worked out at 206 nM. The IC50 in [9] was 25 nM.

With `O=S(=O)(c1cc(Cl)cc(Cl)c1)c1cnc2cc(F)ccc2c1-c1ccc(F)cc1`, the CLint came out at 0.18 mL/min/g in the series with Liver [5] and 1.15 mL/min/g with Liver [8]. Further, in the series on Rattus norvegicus [6], the minimal effective dose was greater than 30 mg/kg. In series [10], the concentration at 1.25 h was found to be 165 nM. Moreover, the IC50 in [9] turned out to be 25 nM.
